Results taken from ChEMBL document CHEMBL4513216, “Probing the Open Global Health Chemical Diversity Library for Multistage-Active Starting Points for Next-Generation Antimalarials” (ACS Infect Dis, 2020).

Assay: Toxicity liver stage against HepG2, at 10uM
Assay type: cell-based
Set-up: test concentration 10 uM, cell line HepG2-A16-CD81EGFP
Settings: human, HepG2-A16-CD81EGFP cells; read-out: INHIBITION
In short: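 Uninfected HepG2-A16-CD81EGFP cells, 3 × 10^3 per well, 1536-well, plated on prespotted compound at 10 μM final, parasite-free screening media added to match infected plates; puromycin 10 μM positive, DMSO 0.5% negative; run in parallel with 48 h PbLuc assay at 37 °C, 5% CO2; viability by CellTiter-Glo luminescence, normalized to controls.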

Compound	cytotoxicity at 10 µM
O=C(NC[C@@H]1CCCO1)c1cc(Br)cnc1N1CCCCC1	-1.69%
Cc1c(CC(C#N)C(=O)Nc2cccc(O)c2)cnn1C (configuration not stated)	0.781%
COc1coc(C(=O)Nc2nc(-c3cccnc3)cs2)cc1=O	2.66%
COC(=O)C1CCCN1Cc1ccco1 (configuration not stated)	9.21%
CN1CC2(CCN(C(=O)C3CCC3)CC2)COc2ccccc2S1(=O)=O	10.2%
COC(=O)C(NC(=O)Nc1ccc(C(C)=O)cc1)C(C)C (configuration not stated)	4.31%
CC(C)CCN1CN=C(NS(=O)(=O)c2ccc(F)cc2)NC1	-3.03%
O=C1CSC(c2ccsc2)c2sccc2N1 (configuration not stated)	2.19%
COCCN1C(=O)[C@]2(CC[C@@H]3CN(C(=O)NC4CCCC4)C[C@@H]32)N=C1C	-8.85%
CC(C)NC(=O)N1CCN(S(=O)(=O)C2CC2)CC2(CNC(=O)C2)C1 (configuration not stated)	1%
O=C1CCOC[C@]2(CN(Cc3ccccc3)C[C@H]2c2cccnc2)N1	4.73%
CC(=O)N1CCOC(c2ccnc(N(C)C)n2)C1 (configuration not stated)	1.62%
CC(C)N1CCC(c2cnc(-c3cn[nH]c3)cn2)CC1	5.36%
CC(=O)NC1CCc2ccc(S(=O)(=O)NCc3ncccc3C)cc21 (configuration not stated)	10.4%
CNc1ncc(CN2CCCC2c2[nH]ncc2C(=O)N(C)C)cn1 (configuration not stated)	2.91%
Cc1cc(-c2cccnc2)nc(C2CCCN2S(C)(=O)=O)n1 (configuration not stated)	4.36%
Cc1cc(C)nc(N2CCC(C(=O)Nc3ccc(C(C)C)cc3)CC2)n1	-3.02%
CC(=O)N1CCCC(c2nccnc2-c2ccc(CO)cc2)C1 (configuration not stated)	1.03%
O=C(Nc1nncs1)C1CSCN1C(=O)C1CCCC1 (configuration not stated)	11.3%
CSc1cccc(NC(=O)CCC(=O)Nc2nccs2)c1	-5.05%
COCCN(C(=O)c1cc(C)no1)c1ccc(C#N)cc1	6.51%

Compound	cytotoxicity at 10 µM
O=C(NCc1cccc(F)c1)c1cccc(C(=O)N2CCCC2)n1	5.79%
Cc1cc(C2CCCN(Cc3ncc(C)o3)C2)n[nH]1 (configuration not stated)	4.63%
Cc1cnn(CCNCc2cc(-c3ccccc3)no2)c1	-3.03%
O=S(=O)(CCN1CCCC1Cn1cccn1)c1ccccc1 (configuration not stated)	-11.9%
CCNC(=O)Nc1c(C)cnn1Cc1cc(F)ccc1F	5.28%
CCC(CC)(CCO)CNC(=O)c1ccon1	6.27%
O=C(O)c1cc2c(c(S(=O)(=O)N(CCCO)c3ccccc3)c1)CCC2	6.58%
CN(Cc1ccccc1NCc1cscn1)C(=O)c1cccs1	0.503%
CN1CCCC(N2CCN(c3cc(C(F)(F)F)ccn3)CC2)C1 (configuration not stated)	5.12%
Cc1cc(C(=O)CN2CCN(c3nccs3)CC2)c(C)n1C1CC1	10.6%
c1cc(CN2CCN(Cc3ccon3)C3(CCCCC3)C2)no1	-16.7%
N#CCCN(CCN1CCOCC1)Cc1ccc(F)c(Br)c1	-5.01%
Cc1nn(C)c(C)c1CNC1CCOc2ccccc21 (configuration not stated)	7.75%
Cc1nn(C)c(N(C)C)c1CNCC(O)c1ccccc1 (configuration not stated)	-0.989%
CCCn1ccc2ccc(NC(=O)N(C)CCOC)cc21	1.31%
COCCn1c2c(ccc1=O)CCN(C(=O)C1CC=CC1)CC2	4.77%
O=C(Nc1cccnc1)[C@H]1CN(Cc2cccs2)C[C@H]2OCC[C@@H]12	-109%
CN1CCN(Cc2cnc3n2CCN(C(=O)c2cnccn2)C3)CC1	-65.1%
CN(C)[C@@H]1CCN(C(=O)c2ccccn2)[C@H]1Cc1cnn(C)c1	-70%
Cc1occc1C(=O)N1CCc2ncnc(C3CCOC3)c2CC1 (configuration not stated)	-85%
OCCC1CN(c2nc(-c3cccnc3)nc3c2CCNCC3)CCO1 (configuration not stated)	-2.64%

Compound	cytotoxicity at 10 µM
CCCOC(=O)N1CCc2cccc(S(=O)(=O)N3CCOCC3)c2C1	-6.85%
Cn1cccc1-c1cc(C(=O)N2CCCCC2c2ccc(F)cc2)[nH]n1 (configuration not stated)	-2.8%
O=C(Cn1ccc2ncccc2c1=O)N1CCSCC1	-3.06%
CSCc1noc(-c2nc3c([nH]2)CCCNC3=O)n1	-2.48%
COCCn1cncc1CN1CCCC(C(=O)Cc2ccccc2)C1 (configuration not stated)	-6.55%
CCc1nc(CN(C)c2nccc(N3CCCC(O)C3)n2)no1 (configuration not stated)	0.324%
CN(C)C(C(=O)NCCS(=O)(=O)N(C)C)c1cccc(F)c1 (configuration not stated)	2.73%
CN(C)CCCn1ccc(-c2cccc(-c3ccccn3)c2)n1	-6.02%
CCC(=O)c1ccc(OCC(=O)N(C)C(C)c2ccon2)cc1 (configuration not stated)	1.71%
C=Cc1ccc(C(=O)NC2CCCc3nc(N(C)C)ncc32)cc1 (configuration not stated)	8.18%
Cn1c(CCC(=O)N2CCCC3(CC2)CNC(=O)O3)nc2cccnc21 (configuration not stated)	-3.56%
Cc1nc(N2CCN3CCCCC3C2)nc2cc(S(C)(=O)=O)ccc12 (configuration not stated)	-6.25%
COCCN(Cc1cnn(C)c1)C(=O)C1CCC(=O)N(C2CCCC2)C1 (configuration not stated)	6.11%
O=C1CC(c2ncc(-c3ccc4c(c3)OCCO4)[nH]2)CN1C1CCCC1 (configuration not stated)	10.8%
O=C(CCC(F)(F)F)N1CCCC(CO)(CC2CC2)C1 (configuration not stated)	2.75%
Cc1ccn2c(F)c(C(=O)N3CCC4(CCC(=O)N(C)C4)CC3)nc2c1	5.96%
CN(C)c1ncc2c(n1)CCCC2NC(=O)c1ccsc1 (configuration not stated)	10%
CCn1cc(CN2CCCn3nc(CNC(=O)N(C)C)cc3C2)cn1	6.99%
CCN(Cc1nc(COC)no1)C[C@]1(O)CCCN2CCCC[C@@H]21	-0.124%
NCCn1cc(C(=O)NCc2ccccc2-n2cccn2)nn1	-2.34%
O=C(c1ccc(Cn2ccccc2=O)o1)N1CCSCC1	-14.8%

Compound	cytotoxicity at 10 µM
COc1ncccc1CNC(=O)c1ccc(C)[nH]c1=O	-2.22%
Cn1cc(NC(=O)N2CCC(Cc3ccccc3)CC2)ccc1=O	1.07%
O=C(NCCCn1cncn1)N1CCCCCC1	-7.1%
CCCc1nc(C(C)(C)NC(=O)C2CC(=O)N(CC3CC3)C2)no1 (configuration not stated)	-3.61%
CCOC(=O)c1sc2ccsc2c1CNC(=O)C(C)(C)C#N	-4.42%
Cc1csc(C2CCCN(C(=O)c3cnc4n[nH]c(C)c4c3)C2)n1 (configuration not stated)	-9.39%
CCc1nc(-c2cncnc2C2CCCNC2)no1 (configuration not stated)	1.73%
O=S1(=O)CCC(NCCn2cncc2-c2ccc3c(c2)CCCO3)C1 (configuration not stated)	2.97%
Cc1cc(C2CCNCC2)nc(-c2ccsc2)n1	-1.97%
COCC1CN(c2ccc(C)nn2)Cc2cnn(C)c21 (configuration not stated)	11.7%
c1cncc(OC[C@]23COC[C@H]2CN(C2CCC2)C3)c1	4.64%
CN1C(Cn2cccn2)C[C@@H]2CN(Cc3ccccn3)CC[C@@H]21 (some centres not stated)	0.763%
COc1ccc(CN(Cc2ccco2)Cc2[nH]cnc2C)c(OC)c1	-1.57%
CC(C)CN1C(=O)C2(CCN(Cc3cccs3)C2)c2ccccc21 (configuration not stated)	10.1%
Cc1ccccc1CC(=O)N1C[C@@H]2COC[C@]2(CN(C)C)C1	3.79%
O=C(N1CCCC1)N1CCc2onc(COc3cccnc3)c2C1	-75.6%
CCCS(=O)(=O)N1CCOCC2(CCN(c3ccccn3)C2)C1 (configuration not stated)	2.42%
O=C(c1ccccn1)N1C[C@H]2CC[C@@H](C1)N(C(=O)c1ccsc1)C2	3.88%
CC(C)CNC(=O)[C@H]1C[C@H]2CN(C(=O)NCCc3ccccc3)C[C@@H]1O2	1.22%
